GC-A act: GC-A (human) enzyme activation; P16066; HEK293 GC-A cells, cGMP TR-FRET, EC30 ANP; 0% at EC30 ANP, 100% saturating ANP; activation, % at 10 µM; 0.14% of 370,000 active; in the data active = activation above about 40%
CaV13 ICDI inh: Primary screen for inhibitors of IQ motif and Ca2+-dependent inactivation inhibitor domain binding in CACNA1D, Förster resonance energy transfer in living cells, … | AID 743397 | 0.098% of 340,000 active | HEK cells, CFP/YFP FRET ICDI-IQ, plate reader, 10 min; percent FRET-ratio fall versus neutral wells | inhibition, % at 12.3 µM;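 active = mean replicate inhibition of at least 30% and at least 1% of replicates passing that level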;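 note: 0% = median of the neutral control wells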
GC-B act: GC-B (human) receptor activation | HEK293-GC-B cells, CNP EC30, cGMP TR-FRET; 0% at EC30 CNP, 100% saturating CNP | activation, % at 10 µM | 0.11% of 370,000 active | P20594;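 active = activation at 10 µM reaching about 35% in either raw or pattern-adjusted values, limit read from the data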
FN deposit inh: fibronectin deposition inhibition | AH1F fibroblasts, Alexa488-fibronectin deposition fluorescence, overnight | inhibition, % at 12.6 µM | 0.086% of 350,000 active | AID 743247;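 active = mean inhibition across replicates of 30% or more, regardless of how many single replicates reach that level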;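 note: positive control wells lacked labelled fibronectin entirely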
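Material – AH1F fibroblast monolayer, labelled fibronectin deposition · Reagent – labelled fibronectin 24 nM · Timing – 1 h adhesion, overnight exposure · Measured by – fluorescence at 485 nm excitation, 525 nm emission · Read-out – inhibition of fibronectin deposition signal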
Casp6 inh: caspase-6 (human) enzyme inhibition; P55212; purified caspase-6, Z-VEID-R110 cleavage fluorescence; inhibition, % at 12.5 µM; 0.53% of 350,000 active; AID 686996;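 active = mean inhibition across replicates at least about 35%, with every replicate also reaching that limit, limit read from the data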;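 note: 0% = median of neutral control wells and 100% = no fluorescence left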
NSD2 HMT inh: blocks human histone methyltransferase NSD2; O96028; inhibition, % at 12.5 µM; AID 743445; NSD2 peptide methylation, AlphaScreen, 120 min; 0.54% of 310,000 active; in the data active = inhibition above about 50%
Target sequence (O96028 whole entry, looked up): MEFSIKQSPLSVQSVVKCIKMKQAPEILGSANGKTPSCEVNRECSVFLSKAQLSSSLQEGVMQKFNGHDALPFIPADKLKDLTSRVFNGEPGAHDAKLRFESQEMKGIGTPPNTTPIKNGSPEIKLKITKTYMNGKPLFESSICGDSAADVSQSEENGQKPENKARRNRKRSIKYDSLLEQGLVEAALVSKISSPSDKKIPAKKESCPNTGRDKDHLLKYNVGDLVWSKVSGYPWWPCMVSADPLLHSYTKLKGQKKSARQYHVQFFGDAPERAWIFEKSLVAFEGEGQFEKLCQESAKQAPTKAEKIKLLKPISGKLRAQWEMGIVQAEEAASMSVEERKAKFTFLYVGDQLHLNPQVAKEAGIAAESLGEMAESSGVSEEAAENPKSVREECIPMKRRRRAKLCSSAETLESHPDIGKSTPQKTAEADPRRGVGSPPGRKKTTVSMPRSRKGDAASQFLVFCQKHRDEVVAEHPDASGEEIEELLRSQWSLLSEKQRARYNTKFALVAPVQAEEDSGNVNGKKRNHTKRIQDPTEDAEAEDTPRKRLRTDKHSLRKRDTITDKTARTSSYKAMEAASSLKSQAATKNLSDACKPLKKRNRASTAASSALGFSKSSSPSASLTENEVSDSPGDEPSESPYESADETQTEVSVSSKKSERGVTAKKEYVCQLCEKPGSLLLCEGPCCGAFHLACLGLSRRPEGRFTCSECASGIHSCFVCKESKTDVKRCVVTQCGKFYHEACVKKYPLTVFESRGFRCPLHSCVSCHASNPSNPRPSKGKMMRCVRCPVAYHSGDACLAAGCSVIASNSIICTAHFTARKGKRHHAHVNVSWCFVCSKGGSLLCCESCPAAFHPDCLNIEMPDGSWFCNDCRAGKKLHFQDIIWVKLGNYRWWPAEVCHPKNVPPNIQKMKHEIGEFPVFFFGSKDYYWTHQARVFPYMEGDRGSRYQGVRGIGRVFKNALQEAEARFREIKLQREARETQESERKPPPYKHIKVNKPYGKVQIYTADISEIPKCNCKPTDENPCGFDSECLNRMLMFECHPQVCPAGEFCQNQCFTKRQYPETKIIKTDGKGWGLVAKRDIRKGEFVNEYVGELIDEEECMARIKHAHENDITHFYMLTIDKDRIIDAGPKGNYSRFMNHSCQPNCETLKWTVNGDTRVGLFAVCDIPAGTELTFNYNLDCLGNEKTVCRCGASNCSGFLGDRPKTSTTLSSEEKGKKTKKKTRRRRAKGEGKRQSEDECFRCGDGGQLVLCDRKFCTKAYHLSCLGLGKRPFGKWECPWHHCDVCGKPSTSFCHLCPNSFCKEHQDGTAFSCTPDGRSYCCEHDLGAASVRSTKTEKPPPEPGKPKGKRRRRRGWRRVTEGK
* marks the source's active call; other numbers are inactive results; . = not tested or not shown; + = active, no number; ! = a repeat was not active. Only some compounds are listed: those with a hit (about 0.99% of all), similar ones and a draw of the others.

SMILES	GC-A act	CaV13 ICDI inh	GC-B act	FN deposit inh	Casp6 inh	NSD2 HMT inh
N#CCCN1CCN(C(=S)c2ccc(-c3ccc(Cl)c(Cl)c3)o2)CC1	29	.	61*	.	.	.
CCC(=O)Nc1c(C#N)c2nc3ccccc3nc2n1-c1ccc(C)cc1	2	-3	-12	9	54*	43
O=C(Cc1ccc(-n2c(=O)c3ccccc3n(Cc3ccccc3F)c2=O)cc1)NCC1CCCO1 (stereo unspecified)	29	-2	27	-4	2	-2
Cc1ccc(-n2c(SCC(=O)NC3CCS(=O)(=O)C3)nc3ccccc3c2=O)cc1 (stereo unspecified)	-4	-2	1	-1	2	2
O=C(NC1CCCCC1)NC1CCN(C(=S)NCc2ccco2)CC1	-5	-6	-1	1	.	.
Cc1c(Cl)c(=O)n2c(=O)c(Cl)c(C)n12	8	+	5	11	-2	1
Nc1nc2c(nc(Br)n2[C@@H]2O[C@@H]3COP(=O)(O)O[C@H]3[C@H]2O)c(=O)[nH]1	116*	-5	114*	10	-5	.
CO[C@@H]1CN(C)C(=O)c2cc(NS(=O)(=O)c3cn(C)cn3)ccc2OC[C@@H](C)N(CC2CC2)C[C@@H]1C	.	.	.	-8	20	.
C[C@@H]1CN([C@H](C)CO)C(=O)c2cc(Br)cnc2O[C@H]1CN(C)CC1CCCC1	.	.	.	.	62*	.
O=C(Nc1ccc(F)cc1)c1ccccc1NC(=O)C1CC=CCC1C(=O)O (stereo unspecified)	2	.	2	.	37*	-2
CC(NC(=O)C=Cc1ccco1)C(=O)NC(Cc1ccccc1)C(N)=O (stereo unspecified)	0	-13	2	-1	46*	6
Cc1cccc(-c2ccc([C@H]3[C@H](CO)N4CCCCN(Cc5cncnc5)C[C@@H]34)cc2)c1	.	.	.	.	4	.
COc1cc(N)c2ncccc2c1SC	-2	-5	-1	-9	5	8
O=C(Nc1ccc(N2CCCCC2)cc1)c1ccc([N+](=O)[O-])o1	-4	-9	3	3	11	3
C[C@@H]1CN([C@H](C)CO)C(=O)Cc2cc(NS(=O)(=O)c3ccccc3)ccc2O[C@H]1CN(C)CC1CC1	.	.	.	.	-2	.
CC(=O)OCC1=C(C(=O)O)N2C(=O)C(NC(=O)c3ccc(COc4cccc(Cl)c4Cl)o3)C2SC1 (stereo unspecified)	0	0	-4	-3	55*	20
Cn1c(SCC#N)nc2ccccc2c1=O	-4	-3	0	9	0	-1
CC(=O)/C=C1/SC(CC(=O)O)C(=O)N1c1ccccc1 (stereo unspecified)	4	-5	3	-1	.	115*
N=C1S/C(=C\c2ccco2)C(=O)N1c1nccs1	7	-19	-1	8	37*	8
CCCN1CCC2(CC1)CN(Cc1ccc3c(c1)OCO3)[C@H](CO)c1[nH]c3cc(OC)ccc3c12	.	.	.	8	-2	.
CCCS(=O)(=O)c1c(S(=O)(=O)CCC)c2c(C(N)=O)cccn2c1C(=O)c1ccc(F)cc1	-1	-2	1	-12	-3	-9
Cc1c2cc(O)c(=O)cc-2oc2cc(O)c(O)cc12	-8	-9	2	.	92*	.
COc1ccc(C(=O)Nc2sc3c(c2C(=O)NCc2ccco2)CCCC3)cc1OC	24	-6	27	-6	.	1
c1ccc(-c2cn3nc4c(nc3n2)CCCC4)cc1	4	34*	1	.	.	-1
COc1ccc(CNC(=O)C[C@@H]2CC[C@@H]3[C@H](COc4ccc(NC(=O)C(C)C)cc4C(=O)N3C)O2)cc1	.	.	.	-9	.	.
SMILES	GC-A act	CaV13 ICDI inh	GC-B act	FN deposit inh	Casp6 inh	NSD2 HMT inh
CN1c2ccccc2Sc2cc(N)ccc21	-6	-3	-2	-4	54*	6
CC1CCN(CCCNC(=O)COc2cc(=O)n(C)c3ccccc23)CC1	0	-3	2	-2	78*	-2
O=S(=O)(c1ccc(Br)cc1Cl)N1CCN(CCO)CC1	1	-4	3	-2	0	-1
C[C@@H]1CN([C@@H](C)CO)C(=O)c2cc(NC(=O)CCCCCC(=O)Nc3ccccc3N)ccc2O[C@H]1CN(C)S(=O)(=O)c1ccc(Cl)cc1	.	.	.	.	-2	.
O=S(=O)(Nc1cc(Sc2ncn[nH]2)c(O)c2ccccc12)c1ccccc1	9	6	6	21	100*	+
COc1cc(/C=C2\SC(=Nc3ccc(Cl)c(C(=O)O)c3)NC2=O)c(Br)c(Br)c1O	-1	-17	-6	-2	35*	48
COc1ccc(OCc2cc(C(=O)N[C@H]3CCCCNC3=O)no2)c(Cl)c1	23	-2	-1	-6	4	-1
CCOC(=O)N1CCN(CCC(=O)c2ccc(OC)cc2)CC1	4	-2	-5	-1	-3	-2
O=C(OCn1ncc(Cl)c(Cl)c1=O)c1ccc(C(F)(F)F)cc1	31	-9	34	.	1	0
CC(C)CN(C(=O)COC(=O)c1cccs1)c1c(N)n(Cc2ccccc2)c(=O)[nH]c1=O	-3	-6	3	1	-3	-3
O=C(OC[C@@H]1[C@H]2c3ccccc3OC1(CO)N=C1SCCCN12)c1ccccc1	.	.	.	.	-3	.
Cc1ccc(-n2nnc3c(=O)oc4ccccc4c32)cc1	-3	-6	39*	.	.	4
C[C@H]1CN([C@@H](C)CO)C(=O)c2cc(C3=CCCCC3)cnc2O[C@@H]1CN(C)C(=O)c1ccc2c(c1)OCO2	.	.	.	-8	0	.
COc1ccc(C)cc1N(CC(=O)Nc1cccc(N(C)S(C)(=O)=O)c1)S(C)(=O)=O	1	-10	1	32*	1	5
O=[N+]([O-])c1ccc(Sc2ccccc2Cl)nc1	2	-4	2	-10	.	3
COc1ccc(-c2cc(-c3ccco3)[nH]c(=O)c2C#N)cc1OC	-4	-38	1	1	38*	.
CC(C)CSC1=NSC2=NC(=O)/C(=C\c3coc4ccccc4c3=O)C(=N)N12	7	-11	-7	-5	.	12
CN1CCN(c2ccc(CNC(=O)C3Cc4c(-c5ccc6c(c5)OCO6)ccnc4O3)cc2)CC1 (stereo unspecified)	0	-7	5	0	80*	13
Cc1ccc(C(=O)O)cc1N1C(=O)c2cccc3c([N+](=O)[O-])ccc(c23)C1=O	4	-53	7	-14	42*	49
CO[C@H]1CN(C)C(=O)c2cc(NC(=O)Nc3cc(Cl)cc(Cl)c3)ccc2OC[C@H](C)NC[C@H]1C	.	.	.	32*!	.	.
Cc1ccc2c(c1)c1c(n2CC(O)CN2CCC(C)CC2)CCCC1 (stereo unspecified)	-14	-15	-5	2	46*	9

Source: PubChem BioAssay (several laboratories)
